Experimental data from ChEMBL document CHEMBL1800017, “Resorcylic acid lactones with cytotoxic and NF-κB inhibitory activities and their structure-activity relationships” (J Nat Prod, 2011).
Active and inactive are the calls of the source. The rule behind the calls is not given here.

Columns and labels:
Escherichia coli [1] = test: Antimicrobial activity against Escherichia coli at 100 ug/mL by agar plate diffusion assay; assay type: functional, organism-based
Outline: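 Agar plate diffusion: overnight E. coli culture seeded into molten LB or Middlebrook 7H9 medium with 1% glycerol and 1.5% agar, held at 50 °C, then poured as assay plates. Samples dissolved in 10 µL MeOH were applied to the plate surface, and controls were treated the same way. Plates were incubated overnight at 37 °C.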

NCI-H460 = test: Cytotoxicity against human H460 cells after 72 hrs by MTS assay; assay type: functional, cell-based
Outline: (§1)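 Continuous 72 h exposure with MTS read-out. IC50 is the concentration reducing cellular proliferation by 50% relative to untreated controls.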

Escherichia coli [2] = test: Antimicrobial activity against Escherichia coli by agar plate diffusion assay; assay type: functional
Outline: (§2)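 Agar plate diffusion. Overnight cultures of each organism were seeded into molten LB or Middlebrook 7H9 medium with 1% glycerol and 1.5% agar, held at 50 °C, and poured as plates. Samples in 10 µL MeOH were spotted onto the surface and tested up to 500 µg/mL. Positive controls were penicillin G, novobiocin and streptomycin. Plates were incubated overnight at 37 °C.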

HT-29 [3] = test: Cytotoxicity against human HT-29 cells after 72 hrs by MTS assay; assay type: functional, cell-based; conditions: HT-29, 72 h
Outline: (§3)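 Cells were grown in RPMI 1640 with 10% FBS, penicillin and streptomycin. They were plated at 2500 (HT-29) or 5000 (MDA-MB-435) cells/well and preincubated 16 h at 37 °C in 5% CO2. Test substance was added at final 25, 5, 1, 0.2 and 0.04 µg/mL for 72 h. Read-out was MTS. IC50 is the concentration giving 50% reduction in proliferation versus untreated controls.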

MCF7 = test: Cytotoxicity against human MCF7 cells after 72 hrs by MTS assay; assay type: functional, cell-based; conditions: MCF7, 72 h; outline: as §1
SF-268 = test: Cytotoxicity against human SF268 cells after 72 hrs by MTS assay; assay type: functional, cell-based; outline: as §1
[4] = tested on: Mycolicibacterium smegmatis; test: Antimicrobial activity against Mycobacterium smegmatis by agar plate diffusion assay; assay type: functional; outline: as §2
Transcription factor p65 = Transcription factor p65 (Homo sapiens, UniProt Q04206); test: Inhibition of NFkappa p65 isolated from nuclear extract of human HeLa cells by ELISA; assay type: cell-free
Bacillus subtilis = test: Antimicrobial activity against Bacillus subtilis by agar plate diffusion assay; assay type: functional; outline: as §2
MDA-MB-435 = test: Cytotoxicity against human MDA-MB-435 cells after 72 hrs by MTS assay; assay type: functional, cell-based; conditions: MDA-MB-435, 72 h; outline: as §3
Staphylococcus aureus = test: Antimicrobial activity against Staphylococcus aureus by agar plate diffusion assay; assay type: functional; outline: as §2
HT-29 [5] = test: Inhibition of mitochondrial membrane potential in human HT-29 cells using JC1 dye staining by fluorescence plate reader assay; assay type: functional, cell-based
Outline: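 HT-29 cells exposed to a range of test concentrations, then loaded with JC-1 dye and washed to remove unbound stain. Fluorescence read for monomers (ex 485/em 530 nm, apoptotic) and aggregates (ex 560/em 595 nm, healthy). Staurosporine positive control. Triplicate measurements, at least two independent experiments; IC50 reported.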

Chain of Transcription factor p65 (Q04206 whole entry, the tested form may be a part): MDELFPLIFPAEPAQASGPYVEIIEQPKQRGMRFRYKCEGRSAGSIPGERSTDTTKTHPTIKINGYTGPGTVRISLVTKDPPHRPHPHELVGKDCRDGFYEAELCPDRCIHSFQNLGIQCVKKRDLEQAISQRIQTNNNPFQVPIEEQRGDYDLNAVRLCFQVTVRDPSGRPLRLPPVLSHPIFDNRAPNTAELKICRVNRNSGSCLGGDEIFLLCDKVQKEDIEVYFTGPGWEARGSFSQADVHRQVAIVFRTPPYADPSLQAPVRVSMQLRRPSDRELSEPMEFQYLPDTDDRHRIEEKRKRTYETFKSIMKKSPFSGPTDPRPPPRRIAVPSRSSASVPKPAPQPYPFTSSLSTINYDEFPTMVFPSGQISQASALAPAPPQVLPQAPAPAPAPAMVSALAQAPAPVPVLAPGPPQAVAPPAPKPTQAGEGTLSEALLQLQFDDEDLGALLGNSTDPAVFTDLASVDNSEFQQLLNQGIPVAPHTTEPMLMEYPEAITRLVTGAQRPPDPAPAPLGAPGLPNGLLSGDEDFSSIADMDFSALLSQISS

CC1(C)S[C@@H]2[C@H](NC(=O)Cc3ccccc3)C(=O)N2[C@H]1C(=O)O was tested. Which inhibition (Escherichia coli [1]) did it give?
The inhibition was “Active”.

What does the source list for COc1cc(O)c2c(c1)/C=C/C[C@H](O)[C@H](O)C(=O)/C=C\C[C@H](C)OC2=O?
IC50 (NCI-H460; Homo sapiens, NCI-H460, 72 h): 1.2 µM; MIC (Escherichia coli [2]): > 500 µg/mL; IC50 (HT-29 [3]): 3.6 µM; IC50 (MCF7): 3.8 µM; IC50 (SF-268; Homo sapiens, SF-268, 72 h): 5.1 µM; MIC [4]: > 500 µg/mL; IC50 (Transcription factor p65): 0.25 µM; MIC (Bacillus subtilis): > 500 µg/mL; IC50 (MDA-MB-435): 3.3 µM

How did the IC50 (NCI-H460; Homo sapiens, NCI-H460, 72 h) turn out when COc1cc(O)c2c(c1)[C@H]1O[C@@H]1C[C@H](O)[C@H](O)C(=O)/C=C\C[C@H](C)OC2=O [HYPOTHEMYCIN] was run?
The IC50 was 4.3 µM.

And the IC50 (MCF7)?
The IC50 was 16.3 µM.

And the IC50 (SF-268; Homo sapiens, SF-268, 72 h)?
Its IC50 is 12.7 µM.

COc1cc(O)c2c(c1)/C=C/C[C@H](O)[C@H](O)[C@H](O)/C=C/C[C@H](C)OC2=O was tested. Which IC50 (NCI-H460; Homo sapiens, NCI-H460, 72 h) did it give?
The IC50 was greater than 100 µM.

What about the IC50 (HT-29 [3]) of the same compound?
Its IC50 is greater than 25 µM.

What about the IC50 (MCF7) of the same compound?
The IC50 was greater than 100 µM.

And the MIC (Staphylococcus aureus)?
The MIC was greater than 500 µg/mL.

What about the IC50 (SF-268; Homo sapiens, SF-268, 72 h) of the same compound?
The IC50 was greater than 100 µM.

What about the MIC [4] of the same compound?
The MIC was greater than 500 µg/mL.

And the IC50 (Transcription factor p65)?
The IC50 was greater than 50 µM.

What about the MIC (Bacillus subtilis) of the same compound?
The MIC was greater than 500 µg/mL.

What about the IC50 (MDA-MB-435) of the same compound?
The IC50 was greater than 25 µM.

Which IC50 (NCI-H460; Homo sapiens, NCI-H460, 72 h) does the source give for COc1cc(O)c2c(c1)/C=C/C[C@H](O)[C@H](O)[C@@H](O)/C=C/C[C@H](C)OC2=O [ZEAENOL] here?
The IC50 was greater than 100 µM.

What about the MIC (Escherichia coli [2]) of the same compound?
Its MIC is greater than 500 µg/mL.

What about the IC50 (HT-29 [3]) of the same compound?
The IC50 was greater than 25 µM.

And the IC50 (MCF7)?
The IC50 was greater than 100 µM.

What about the IC50 (SF-268; Homo sapiens, SF-268, 72 h) of the same compound?
The IC50 was greater than 100 µM.

And the MIC [4]?
The MIC was greater than 500 µg/mL.

And the IC50 (Transcription factor p65)?
The IC50 was greater than 50 µM.

And the IC50 (MDA-MB-435)?
The IC50 was greater than 25 µM.

COC(=O)[C@H]1[C@@H](O)[C@@]2(O)c3c(OC)cc(O[C@@H]4O[C@@H]([C@H](O)CO)CO[C@H]4OC)cc3O[C@@]2(c2ccc(OC)cc2)[C@@H]1c1ccccc1 [SILVESTROL] was tested. Which IC50 (HT-29 [3]) did it give?
Its IC50 is 0.004 µM.

What about the IC50 (MDA-MB-435) of the same compound?
The IC50 was 0.006 µM.

With C[C@H]1CCC[C@@H](O)CCCCCc2cc(O)cc(O)c2C(=O)O1 (stereo in doubt; 10) [TALERANOL] as the compound, how does the IC50 (NCI-H460; Homo sapiens, NCI-H460, 72 h) read?
The IC50 was 15.4 µM.

What about the IC50 (MCF7) of the same compound?
Its IC50 is greater than 25 µM.

And the IC50 (SF-268; Homo sapiens, SF-268, 72 h)?
Its IC50 is greater than 50 µM.

With COc1cc(O)c2c(c1)/C=C/C[C@H](O)[C@H](O)C(=O)/C=C/C[C@H](C)OC2=O as the compound, how does the IC50 (HT-29 [3]) read?
Its IC50 is 4.4 µM.

And the IC50 (MCF7)?
The IC50 was 4.9 µM.

And the MIC (Staphylococcus aureus)?
The MIC was greater than 500 µg/mL.

What about the IC50 (SF-268; Homo sapiens, SF-268, 72 h) of the same compound?
Its IC50 is 5.6 µM.

And the MIC [4]?
Its MIC is greater than 500 µg/mL.

What about the IC50 (Transcription factor p65) of the same compound?
The IC50 was 11.5 µM.

And the IC50 (MDA-MB-435)?
Its IC50 is 5.5 µM.

How did the IC50 (NCI-H460; nci-h460) turn out when C[C@H]1CCC[C@@H](O)CCCCCc2cc(O)cc(O)c2C(=O)O1 (stereo in doubt; 12) [TALERANOL] was run?
The IC50 was 9.5 µM.

And the IC50 (SF-268; sf-268)?
Its IC50 is greater than 25 µM.

COc1cc(O)c2c(c1)/C=C/C[C@H](O)[C@H](O)C(=O)CCC[C@H](C)OC2=O was tested. Which IC50 (NCI-H460; Homo sapiens, NCI-H460, 72 h) did it give?
Its IC50 is greater than 25 µM.

And the MIC (Escherichia coli [2])?
Its MIC is greater than 500 µg/mL.

What about the IC50 (HT-29 [3]) of the same compound?
The IC50 was greater than 50 µM.

What about the IC50 (MCF7) of the same compound?
The IC50 was greater than 50 µM.

And the MIC (Staphylococcus aureus)?
Its MIC is greater than 500 µg/mL.

What about the IC50 (SF-268; Homo sapiens, SF-268, 72 h) of the same compound?
The IC50 was greater than 50 µM.

And the MIC [4]?
The MIC was greater than 500 µg/mL.

What about the IC50 (Transcription factor p65) of the same compound?
Its IC50 is greater than 50 µM.

What about the MIC (Bacillus subtilis) of the same compound?
Its MIC is greater than 500 µg/mL.

What about the IC50 (MDA-MB-435) of the same compound?
Its IC50 is greater than 50 µM.

C[C@H]1CCC[C@H](O)CCCCCc2cc(O)cc(O)c2C(=O)O1 [ZERANOL] was tested. Which IC50 (NCI-H460; Homo sapiens, NCI-H460, 72 h) did it give?
The IC50 was greater than 50 µM.

What about the IC50 (MCF7) of the same compound?
Its IC50 is greater than 50 µM.

What about the IC50 (SF-268; Homo sapiens, SF-268, 72 h) of the same compound?
Its IC50 is greater than 50 µM.

What does the source list for C[C@H]1CCCC(=O)CCCCCc2cc(O)cc(O)c2C(=O)O1 [ZEARALANONE]?
IC50 (NCI-H460; Homo sapiens, NCI-H460, 72 h): > 25 µM; IC50 (MCF7): > 25 µM; IC50 (SF-268; Homo sapiens, SF-268, 72 h): > 50 µM

CC[C@@]1(O)C(=O)OCc2c1cc1n(c2=O)Cc2cc3ccccc3nc2-1 [CAMPTOTHECIN] was tested. Which IC50 (NCI-H460; Homo sapiens, NCI-H460, 72 h) did it give?
Its IC50 is less than 0.01 µM.

What about the IC50 (MCF7) of the same compound?
The IC50 was 0.07 µM.

What about the IC50 (SF-268; Homo sapiens, SF-268, 72 h) of the same compound?
The IC50 was 0.04 µM.

Which IC50 (HT-29 [5]) does the source give for CN[C@@H]1C[C@H]2O[C@@](C)([C@@H]1OC)n1c3ccccc3c3c4c(c5c6ccccc6n2c5c31)C(=O)NC4 [STAUROSPORINE] here?
Its IC50 is 0.0025 µM.

How did the IC50 (NCI-H460; Homo sapiens, NCI-H460, 72 h) turn out when C[C@H]1CCCC(=O)CCC/C=C/c2cc(O)cc(O)c2C(=O)O1 [ZEARALENONE] was run?
The IC50 was greater than 25 µM.

What about the IC50 (MCF7) of the same compound?
The IC50 was greater than 25 µM.

And the IC50 (SF-268; Homo sapiens, SF-268, 72 h)?
The IC50 was greater than 50 µM.

What does the source list for C[C@H]1C/C=C\C(=O)[C@@H](O)[C@@H](O)C/C=C/c2cc(O)cc(O)c2C(=O)O1?
IC50 (NCI-H460; Homo sapiens, NCI-H460, 72 h): 4.1 µM; MIC (Escherichia coli [2]): > 500 µg/mL; IC50 (HT-29 [3]): 11.5 µM; IC50 (MCF7): 10.3 µM; MIC (Staphylococcus aureus): > 500 µg/mL; IC50 (SF-268; Homo sapiens, SF-268, 72 h): 8.9 µM; MIC [4]: > 500 µg/mL; IC50 (Transcription factor p65): 0.75 µM; MIC (Bacillus subtilis): > 500 µg/mL; IC50 (MDA-MB-435): 15.8 µM
